# Most compounds without a hit are left out; they make up all but 2.5% or so of the library.
# MC4R ag barr: activates human MC4R beta-arrestin recruitment. U2OS MC4R beta-arrestin complementation, luminescence; percent of melanotan II response, DMSO zero. activation, % at 8.9 µM. hit rate 0.98% among 360,000. AID 540308;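 active = activation above a per-plate cutoff, the mean activation of sample wells on that plate plus 3 SD, cut at about 8% in these data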
# Target sequence (P32245 whole entry, looked up): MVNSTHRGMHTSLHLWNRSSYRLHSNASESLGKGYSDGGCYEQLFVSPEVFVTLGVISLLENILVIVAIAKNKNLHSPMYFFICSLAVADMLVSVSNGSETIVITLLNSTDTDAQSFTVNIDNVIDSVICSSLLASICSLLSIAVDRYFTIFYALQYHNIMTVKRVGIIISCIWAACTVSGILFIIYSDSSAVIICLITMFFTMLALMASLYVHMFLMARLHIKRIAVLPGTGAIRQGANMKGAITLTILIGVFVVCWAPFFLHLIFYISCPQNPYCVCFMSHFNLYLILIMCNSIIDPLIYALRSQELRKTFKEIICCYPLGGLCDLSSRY
# Bfl-1 A1 inh: inhibitors of the anti-apoptotic protein A1, read as caspase activation | caspase activation, % (test concentration not listed) | MEF A1-2A-BIM cells, Caspase-Glo 3/7 luminescence, 3 h; percent of clofoctol response, vehicle zero | AID 2462 | hit rate 0.066% among 330,000;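 active = over half of replicate activation scores above 10%, or exactly half above 10 with the replicate mean above 10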
# TbMetRS inhib: blocks T. brucei methionyl-tRNA synthetase activity. purified T. brucei MetRS, ATP depletion, Kinase-Glo luminescence. inhibition, % at 11.9 µM. hit rate 0.4% among 360,000;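 active = inhibition above a per-plate cutoff of the control wells' mean inhibition plus 3 SD, cut at about 5.5% in these data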;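 also: 0% = DMSO wells median and 100% = median of wells with control inhibitor compound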
#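 Test system – parasite MetRS enzyme · Reagent – substrates ATP, L-methionine and bulk Escherichia coli tRNA · Doses – 11.9 µM compound single dose, 0.9% DMSO · Times – 15 min enzyme-compound preincubation, 2 h reaction, 10 min detection, 25 °C · Signal – Kinase-Glo luminescence, ATP depletion format · Controls – DMSO-only wells as low control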
# NALP1 inh: NALP1 inhibition; S. cerevisiae NALP1/ASC/caspase-1 growth, X-gal OD620, 72 h; inhibition, % at 10 µM; hit rate 0.61% among 280,000; AID 2071; in the data active = inhibition mostly above about 24%, no sharp cut-off; inactive = mostly below about 32%
# MC4R antag cAMP: blocks human MC4R cAMP signaling; P32245; MC4R-expressing cells, MTII-stimulated cAMP, LANCE TR-FRET; inhibition, % at 6.5 µM; hit rate 0.48% among 360,000;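 active = inhibition above its plate's cutoff, the mean of tested wells on that plate plus 3 SD, cut at about 29% in these data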;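 also: 0% = Melanotan II alone and 100% = Melanotan II plus saturating MCL0020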
#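 Assay system: U2OS-MC4R stable cell line; Also added: Melanotan II; Technique: Eu-cAMP/anti-cAMP TR-FRET, emission 671 nm; Times: 30-min compound, 1-h challenge, 1-h detection, room temperature.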
# NLRP3 yeast inh: NALP3 inhibition in yeast | hit rate 0.39% among 330,000 | inhibition, % at 10 µM | Yeast reconstituted NLRP3/ASC/caspase-1, beta-gal luminescence, 24 h;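 active = inhibition of 50% or more; inactive = inhibition below 50%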;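 also: plate controls were induced DMSO wells for no effect and uninduced yeast grown without galactose for full effect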
# Tb MetRS conf: Trypanosoma brucei MetRS inhibition confirmed | shares compounds with TbMetRS inhib | T. brucei MetRS enzyme, luminescence (ATP depletion) | inhibition, % at 11.9 µM | hit rate 93% among 1,400 | AID 624412; in the data active = inhibition above about 7%
# Jurkat cytotox: kills Jurkat cells in T. brucei MetRS counterscreen | Jurkat cells viability, ATP luminescence | inhibition, % at 8.3 µM | hit rate 12% among 1,400 | AID 624413 | shares compounds with TbMetRS inhib; in the data active = inhibition above about 15%;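 also: 0% = vehicle and 100% = reference inhibitor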
# TbMetRS FP orth: inhibits T. brucei methionyl tRNA synthetase in orthogonal FP test | shares compounds with TbMetRS inhib | purified T. brucei MetRS, fluorescence polarization | inhibition, % at 11.9 µM | hit rate 44% among 1,400 | AID 651607; in the data active = inhibition above about 17%;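 also: 0% = vehicle wells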
# * hit, by the source's call; nt = not tested or not shown.
SMILES,MC4R ag barr,Bfl-1 A1 inh,TbMetRS inhib,NALP1 inh,MC4R antag cAMP,NLRP3 yeast inh,Tb MetRS conf,Jurkat cytotox,TbMetRS FP orth
Oc1cccc(Nc2nc(O)c(/C=C3\C=Nc4ccccc43)s2)c1,3,-1,17*,-76,-3,12,21*,5,28*
O=C(c1ccccc1)c1nn(-c2ccccc2)c2nnc(Cc3ccccc3)c(=O)n12,0,0,6.5*,-2,-3,-8,16*,15*,6
O=C(CSc1nc2ccc(Cl)cc2[nH]1)NC1CCCC1,-2,1,14*,14,-1,1,33*,1,14
Cc1ccc(Oc2ccc(NC(=O)c3ccco3)cc2)cc1,2,0,-2,19,7,14,nt,nt,nt
O=C(NCc1nc2ncc(Br)cc2[nH]1)c1ccccc1,-1,0,6.8*,17,9,5,16*,1,8
O=C(COC(=O)CCCOc1ccc(Cl)cc1Cl)Nc1cccc(Cl)c1,-1,-2,31*,18,4,24,45*,1,49*
COc1cc(C(=O)NCCC(=O)NCc2c(F)cc(F)cc2F)cc(OC)c1OC,0,2,0,-13,7,0,nt,nt,nt
Cc1ccc(NC(=O)CN(C)C(=O)c2ccc(C(F)(F)F)cc2)cc1,1,1,6.2*,8,-2,9,26*,6,10
COc1ccc(C(=O)Nc2nc(CC(=O)NCCc3ccccc3OC)cs2)cc1,-1,-1,0,nt,3,2,nt,nt,nt
COc1ccccc1N1CCN(C(=O)c2cccc(S(=O)(=O)N3c4ccccc4CC3C)c2)CC1 (stereo not drawn),0,nt,0,nt,-4,nt,nt,nt,nt
CCn1c(SCC(=O)c2c[nH]c3ccccc23)nc2cc(S(=O)(=O)N3CCOCC3)ccc21,2,0,18*,35,3,-2,82*,2,60*
Brc1ccc(Br)c2cnccc12,1,nt,0,nt,-4,nt,nt,nt,nt
Cn1nccc1-c1coc2c(C(=O)N3CCOCC3)cccc12,0,nt,7.6*,nt,2,nt,5,-10,2
CC(OC(=O)/C=C/c1ccc2ccccc2n1)C(=O)Nc1ccc(S(N)(=O)=O)cc1 (stereo not drawn),-1,1,0,nt,9,4,nt,nt,nt
CCN(CC)C(=O)CCCOc1ccc(Cl)cc1Cl,-1,1,9.1*,16,-3,19,16*,13,5
NC(COCc1ccccc1)c1csc(Nc2nccc(C(F)(F)F)n2)n1 (stereo not drawn),4,nt,0,nt,0,nt,nt,nt,nt
N#Cc1c(-c2ccccc2)cc(-c2ccc(O)cc2)nc1N,0,-1,0,4,-12,22,nt,nt,nt
COC(=O)CN1C(=S)N(c2ccc(Cl)cc2)C(=O)C1CC(=O)Nc1ccc(Cl)cc1 (stereo not drawn),-2,1,24*,6,10,-1,39*,3,38*
O=c1c(OC2OC(CO)C(O)C(O)C2OC2OC(CO)C(O)C(O)C2O)c(-c2ccc(O)cc2)oc2cc(O)cc(O)c12 (stereo not drawn),-1,0,7.1*,7,3,7,22*,-3,23*
CS(=O)(=O)N(CC(=O)Nc1ccc2c(c1)OCO2)Cc1ccc(Cl)cc1,0,0,14*,34,2,6,23*,3,8
O=C1[C@@H]2Cc3c([nH]c4ccccc34)C(c3cccc(Br)c3)N2C(=O)CN1C1CCN(Cc2ccccc2)CC1 (stereo partly drawn),4,0,41*,15,28,10,54*,5,28*

# Assay outcomes from PubChem.
